Fewer inactive variants are shown than the library holds.
B1: tRNA (parent)
chain: GUUCCGUUGGCGUAAUGGUAACGCGUCUCCCUCCUAAGGAGAAGACUGCGGGUUCGAGUCCCGUACGGAACG

Variants of: B1
Assay: yeast fitness relative to wild type (ratio to wild type); higher = fitter; tRNA-Arg(CCU), competitive growth, 37 C, YPD
Procedure, shortened: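 Variants of the tRNA-Arg(CCU) gene were chemically synthesised with a 3% per-site mutation rate across 69 sites and placed at the native genomic locus in Saccharomyces cerevisiae. Six parallel replicates of the pooled strains were competed in YPD at 37°C for 24 hours, and gene amplicons from the start and end populations were read by 100-nucleotide paired-end sequencing. Darwinian fitness relative to wild type was derived from changes in genotype frequencies. Genotypes required ≥ 100 starting reads, and estimates < 0.5 were set to 0.5.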

Row | Variant | yeast fitness
1 | GUUCAGUUGGCGUAAAGGUAGCGCGUGUCCCUCCUAAGGAGAAGAUUGCGGGUUCGAGUCCCGUACGGAACG [C5A U16A A21G C27G C46U] | ≤ 0.5
2 | GUUCAGUUGGCGUAAAGGUAACGCGUCUCCCUCCUAAGGAGAAGGCUGCAGGUUCGAGUCCCGUACGGAACG [C5A U16A A45G G50A] | 0.529
3 | GUUCAGUUGGCGUAAAGGUAACGCGUCUCCCUCCUAAGGAGAAGGCUGCAGGUUCAAGUCCCGUACGGAACG [C5A U16A A45G G50A G56A] | ≤ 0.5
4 | GUUCAGUUGGCGUAAAGGUAACGCGUCUCCCUCCCAAGGAGAAGGCUGCAGGUUCGAGUCCCGUACGGAACG [C5A U16A U35C A45G G50A] | ≤ 0.5
5 | GUUCAGUUGGCGUAACGGUACCGCGUCUCCCUUCUAAGGGGAAGACUGCGGGUGCGAGUCCGGUACGGAACG [C5A U16C A21C C33U A40G U54G C62G] | 0.577
6 | GUUCAGUUGGCGUAACGGUAACGCGUCUCCCUCCUAAGGAGAAGGCUGCAGGUUCGAGUCCCGUACGGAACG [C5A U16C A45G G50A] | ≤ 0.5
7 | GUUCAGUUGGCGUAACGGUAACGCGUCUCCCUCCUAAGGAGAAGACUGCGGGUUCGAGGCCCGUACGGAACG [C5A U16C U59G] | ≤ 0.5
8 | GUUCAGUUGGCGUAAGGGUGACGCGUCUGCCUCCUAAGGAGAAGACUGCGGGUUCGAGUCCCGUACGGAACG [C5A U16G A20G C29G] | 0.601
9 | GUUCAGUUGGCGUAAGGGUACCGUGUCUCACUCCUAAGGAGAAGACUGCGGGUUCGAGGCCCGUACGGAACG [C5A U16G A21C C24U C30A U59G] | ≤ 0.5
10 | GUUCAGUUGGCGUAAGGGUAACGCGUCUCCCUCCUAAGGAGAAGACUGCGGGUUCGAGUCCCGUACGGCACG [C5A U16G A69C] | 0.69
11 | GUUCAGUUGGCGUAAUGGAAACGCGUCUCCCUCCUAAGGAGAAGACUGCGGGUUCGAGUCCCGUCCGGAACG [C5A U19A A65C] | 0.538
12 | GUUCAGUUGGCGUAAUGGAAACGCGUCUCCCUCCUAAGGAGAAGACUGCGGGUUCGAGUCCAGUACGGAACG [C5A U19A C62A] | ≤ 0.5
13 | GUUCAGUUGGCGUAAUGGAAACGCGUCUCCCUCCUAAGGAGAAGACUGCGGGUUCGAGUCCCGUACGCAACG [C5A U19A G68C] | 0.539
14 | GUUCAGUUGGCGUAAUGGGAACGCGUCUCCCUCCUAAGGAGAAGACUGCGGGUUCGAGUCCCGUACGGAACG [C5A U19G] | 0.731
15 | GUUCAGUUGGCGUAAUGGGAACGCGUCUCCCUCCUAAGGAGAUGACUGCGGGUUCGAGUCCCGUACGGAACG [C5A U19G A43U] | 0.656
16 | GUUCAGUUGGCGUAAUGGUAACGCGACUCCCUCCUAAGGGGAAGACUGCGGGUUCGACUCCCGUACUGAACG [C5A U26A A40G G58C G67U] | 0.56
17 | GUUCAGUUGGCGUAAUGGUAACGCGACUCCCUCCUAAGGAGAAGACUGCGGGUUCAAGUCCCGUGCGGAACG [C5A U26A G56A A65G] | 0.565
18 | GUUCAGUUGGCGUAAUGGUAACGCGGCUCCCUCCUAAGGAGAAGACUGCGGGUUCGAGUCCCGUACGGAACG [C5A U26G] | 0.785
19 | GUUCAGUUGGCGUAAUGGUAACGCGUCCCCCUCCCAAGGAGAAGACUGCGGGUUCGAGUCCCGUAUGGAACG [C5A U28C U35C C66U] | ≤ 0.5

Row | Variant | yeast fitness
20 | GUUCAGUUGGCGUAAUGGUAACGCGUCGCCCUCCUAAGGAGUAGACUGCGGGUUCGAGUCCCGUACGGAACG [C5A U28G A42U] | ≤ 0.5
21 | GUUCAGUUGGCGUAAUGGUAACGCGUCUCCCCCCUGAGGAGAAGACUGCGGGUUCGAGUCCCGUACGGAACG [C5A U32C A36G] | 0.53
22 | GUUCAGUUGGCGUAAUGGUAACGCGUCUCCCUCCUAAGGAGAAGACUGCGGGUAGGAGUCCCGUCCGGAACG [C5A U54A C55G A65C] | ≤ 0.5
23 | GUUCAGUUGGCGUAAUGGUAACGCGUCUCCCUCCUAAGGAGAAGACUGCGGGUUCGAGACCCGUACGGGACG [C5A U59A A69G] | ≤ 0.5
24 | GUUCAGUUGGCGUAAUGGUAACGCGUCUCCCUCCUAAGGAGAAGACUGCGGGUUCGAGAUCCGUACGGAACG [C5A U59A C60U] | ≤ 0.5
25 | GUUCGGUUGGCGUCAUGGUAACGCGUCUACGUCCUAAGGAGAAGACUGCGGGUUCGAGUCCCGUACGGAACG [C5G A14C C29A C31G] | 0.529
26 | GUUCGGUUGGCGUCAUGGUAACGCGUCUCCCUCGUAAGGAGAAGACUGCGGGUUCGAGUCCCGUACGGAACG [C5G A14C C34G] | ≤ 0.5
27 | GUUCGGUUGGCGUCAUGGUAACCCGUCUCCCUCCUAAAGAGAAGACUGCGGGUUCGACUCCCGUACGGAGCG [C5G A14C G23C G38A G58C A70G] | 0.545
28 | GUUCGGUUGGCGUCAAGGUAACGCGUCUCUCUCCUAACGACAAGAGUGCGGGUUCGAGUCCCGUACGGAACG [C5G A14C U16A C30U G38C G41C C46G] | ≤ 0.5
29 | GUUCGGUUGGCGUGGUGGUAACGCGUCUCUCUCCUAAGGAGAAGGCUGCGGGUUCGAGUCCCGAACGGAACG [C5G A14G A15G C30U A45G U64A] | ≤ 0.5
30 | GUUCGGUUGGCGUGAUAGUAACGCGUCUCCCCCCUAAGGAGAAGACUGCGGGUUCCAGUCCCGUACGGUACG [C5G A14G G17A U32C G56C A69U] | ≤ 0.5
31 | GUUCGGUUGGCGUUAUGGUUACGCGUCUCCCUCCUAAGGAAAAGACUGCGGGUUCGGGUCCCGUACGGAACG [C5G A14U A20U G41A A57G] | ≤ 0.5
32 | GUUCGGUUGGCGUUAUGGUAGCACGUCUCCUUCCUAAGGAGAAGACUGCGGGUUCGAGUCCCCAAGGGAACG [C5G A14U A21G G23A C31U G63C U64A C66G] | ≤ 0.5
33 | GUUCGGUUGGCGUUAUGGUAACGCGUCUCCCUCCUAAGGAGAUGACUGCGGGUCCGAGUCCCGUACGGAACG [C5G A14U A43U U54C] | 0.666
34 | GUUCGGUUGGCGUUAUGGUAACGCGUUUCCCUCCUAAGGAGUUGACCGCGGGUUCGAGUCCCGUACGGAACG [C5G A14U C27U A42U A43U U47C] | ≤ 0.5
35 | GUUCGGUUGGCGUUAUGGUAACGCGUCUCCCUCCUAAGGAGAAGACUGAGGGUUCGGGUCCCGUACGGAACG [C5G A14U C49A A57G] | 0.639
36 | GUUCGGUUGGCGUUAUGAUAUCGCGUCUCCCUCCUAAGGAGGAGACUGCGGGUUCGAGUCCUGUCCGGAACG [C5G A14U G18A A21U A42G C62U A65C] | ≤ 0.5
37 | GUUCGGUUGGCGUUAUGAUAUCGCGUCUCCCUCCUAAGGAGGAGACUGCGGGUUCCAGUCCCGUACGGAACG [C5G A14U G18A A21U A42G G56C] | ≤ 0.5
38 | GUUCGGUUGGCGUUAUGGUAACCCGUCUCCCUACUAAGGAGAAGACUGCGGGUUCGAGUCCCGUACGGAACG [C5G A14U G23C C33A] | ≤ 0.5

From the RNAGym collection of RNA variant scans (doi:10.1126/science.aae0568)
